Measurements taken from ChEMBL document CHEMBL3351470, “Synthesis and Structure-Activity Relationships of α-Amino-γ-lactone Ketolides: A Novel Class of Macrolide Antibiotics” (2014).
Values after ≈ are worked out from the molar mass of the structure shown.

Assays:
Type in all cases: functional
[1] = tested on: Haemophilus influenzae; experiment: Antibacterial activity against Haemophilus influenzae by agar microdilution method
Summary of the method: (§1)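 Strains from an in-house culture collection (Pliva Research Institute). MIC determined by agar microdilution following NCCLS standards and reported in μg/mL. Erythromycin-susceptible strains are listed as Ery-S; the panel also includes inducibly resistant (iMLS), constitutively resistant (MLSB) and efflux-resistant (M) strains.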

[2] = tested on: Streptococcus pyogenes; experiment: Antibacterial activity against erythromycin-susceptible Streptococcus pyogenes by agar microdilution method; summary of the method: as §1
[3] = tested on: Streptococcus pneumoniae; experiment: Antibacterial activity against erythromycin-susceptible Streptococcus pneumoniae by agar microdilution method; summary of the method: as §1
[4] = tested on: Streptococcus pneumoniae; experiment: Antibacterial activity against efflux-resistant Streptococcus pneumoniae by agar microdilution method
Summary of the method: (§2)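 Agar microdilution MIC following NCCLS standards; strains taken from the Pliva Research Institute culture collection. Panel grouped by phenotype: erythromycin-susceptible, inducibly MLS-resistant (iMLS), constitutively MLSB-resistant and efflux-resistant (M). Azithromycin, telithromycin and cethromycin tested alongside as references. MIC reported in μg/mL.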

[5] = tested on: Staphylococcus aureus; experiment: Antibacterial activity against macrolide lincosamide- streptogramin B inducibly-resistant Staphylococcus aureus by agar microdilution method; summary of the method: as §2
[6] = tested on: Streptococcus pyogenes; experiment: Antibacterial activity against efflux-resistant Streptococcus pyogenes by agar microdilution method; summary of the method: as §2
[7] = tested on: Staphylococcus aureus; experiment: Antibacterial activity against macrolide lincosamide- streptogramin B-resistant Staphylococcus aureus by agar microdilution method; summary of the method: as §2
[8] = tested on: Streptococcus pyogenes; experiment: Antibacterial activity against macrolide lincosamide- streptogramin B inducibly-resistant Streptococcus pyogenes by agar microdilution method; summary of the method: as §2
[9] = tested on: Streptococcus pneumoniae; experiment: Antibacterial activity against macrolide lincosamide- streptogramin B inducibly-resistant Streptococcus pneumoniae by agar microdilution method; summary of the method: as §2
[10] = tested on: Staphylococcus aureus; experiment: Antibacterial activity against erythromycin-susceptible Staphylococcus aureus by agar microdilution method; summary of the method: as §1

SMILES | MIC [1] | MIC [2] | MIC [3] | MIC [4] | MIC [5] | MIC [6] | MIC [7] | MIC [8] | MIC [9] | MIC [10]
CC[C@H]1OC(=O)[C@H](C)[C@@H](O[C@H]2C[C@@](C)(OC)[C@@H](O)[C@H](C)O2)[C@H](C)[C@@H](O[C@@H]2O[C@H](C)C[C@H](N(C)C)[C@H]2O)[C@](C)(O)C[C@@H](C)CN(C)[C@H](C)[C@@H](O)[C@]1(C)O [AZITHROMYCIN] | 1 µg/mL (≈ 1.34 µM) | ≤ 0.125 µg/mL | ≤ 0.125 µg/mL | 4 µg/mL (≈ 5.34 µM) | > 64 µg/mL | 1 µg/mL (≈ 1.34 µM) | > 64 µg/mL | > 64 µg/mL | > 64 µg/mL | 1 µg/mL (≈ 1.34 µM)
CC[C@H]1OC(=O)[C@H](C)C(=O)[C@H](C)[C@@H](O[C@@H]2O[C@H](C)C[C@H](N(C)C)[C@H]2O)[C@](C)(OC)C[C@@H](C)C(=O)[C@H](C)[C@H]2N(CCCCn3cnc(-c4cccnc4)c3)C(=O)O[C@]12C [TELITHROMYCIN] | 2 µg/mL (≈ 2.46 µM) | ≤ 0.06 µg/mL | ≤ 0.06 µg/mL | 0.5 µg/mL (≈ 0.616 µM) | 0.5 µg/mL (≈ 0.616 µM) | 0.25 µg/mL (≈ 0.308 µM) | > 64 µg/mL | 4 µg/mL (≈ 4.93 µM) | ≤ 0.125 µg/mL | ≤ 0.125 µg/mL
